System: Fibroblast
Test: Multiplex assay against human fibroblast
Type: toxicity, cell-based
Outline: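 Values for tubulin, mitochondrial-mass and membrane-permeability phenotypes are per cents of cells with healthy nuclei. These cells were identified by CellPathfinder machine-learning gating of live cells that had been stained at seeding with Hoechst33342, BioTracker Green Microtubule Cytoskeleton Dye, MitoTracker Red and Annexin V Alexa Fluor 680 and imaged on a CQ1 microscope at 37°C and 5% CO2 after compound addition. The gating first set Hoechst high-intensity objects apart from normal cells, then split normal cells into healthy, pyknosed or fragmented nuclei, and pyknosed cells into mitotic or apoptotic.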

[1] = 12 h, 1 µM, compound concentration 1 uM, replicate 1
[2] = 12 h, 1 µM, compound concentration 1 uM, replicate 2
[3] = 12 h, 10 µM, compound concentration 10 uM, replicate 1
[4] = 12 h, 10 µM, compound concentration 10 uM, replicate 2
[5] = 24 h, 1 µM, compound concentration 1 uM, replicate 1
[6] = 24 h, 1 µM, compound concentration 1 uM, replicate 2
[7] = 24 h, 10 µM, compound concentration 10 uM, replicate 1
[8] = 24 h, 10 µM, compound concentration 10 uM, replicate 2
[9] = 48 h, 1 µM, compound concentration 1 uM, replicate 1
[10] = 48 h, 1 µM, compound concentration 1 uM, replicate 2
[11] = 48 h, 10 µM, compound concentration 10 uM, replicate 1
[12] = 48 h, 10 µM, compound concentration 10 uM, replicate 2

Q: Which results are given for `CC(C)COc1ccc(CNC(=O)N(Cc2ccc(F)cc2)C2CCN(C)CC2)cc1` [PIMAVANSERIN]?
A: Population Apoptotic (%) [1]: 65%; Population Fragmented Nuclei (%) [1]: 24%; Population Healthy Nuclei (%) [1]: 62%; Population Hoechst High Intensity Objects (%) [1]: 0%; Population Membrane Permeable-Phenotype (%) [1]: 0%; Population Mitochondria Different-Phenotype (%) [1]: 12%; Population Mitotic Cells (%) [1]: 34%; Population Normal (%) [1]: 100%; Population Pyknosed Nuclei (%) [1]: 12%; Population Tubulin-Different-Phenotype (%) [1]: 35%; Total Cell Count [1]: 179; Population Apoptotic (%) [2]: 61%; Population Fragmented Nuclei (%) [2]: 40%; Population Healthy Nuclei (%) [2]: 42%; Population Hoechst High Intensity Objects (%) [2]: 1%; Population Membrane Permeable-Phenotype (%) [2]: 7%; Population Mitochondria Different-Phenotype (%) [2]: 4%; Population Mitotic Cells (%) [2]: 38%; Population Normal (%) [2]: 98%; Population Pyknosed Nuclei (%) [2]: 16%; Population Tubulin-Different-Phenotype (%) [2]: 82%; Total Cell Count [2]: 160; Population Apoptotic (%) [3]: 56%; Population Fragmented Nuclei (%) [3]: 18%; Population Healthy Nuclei (%) [3]: 65%; Population Hoechst High Intensity Objects (%) [3]: 1%; Population Membrane Permeable-Phenotype (%) [3]: 0%; Population Mitochondria Different-Phenotype (%) [3]: 42%; Population Mitotic Cells (%) [3]: 43%; Population Normal (%) [3]: 98%; Population Pyknosed Nuclei (%) [3]: 16%; Population Tubulin-Different-Phenotype (%) [3]: 93%; Total Cell Count [3]: 185; Population Apoptotic (%) [4]: 51%; Population Fragmented Nuclei (%) [4]: 31%; Population Healthy Nuclei (%) [4]: 42%; Population Hoechst High Intensity Objects (%) [4]: 4%; Population Membrane Permeable-Phenotype (%) [4]: 2%; Population Mitochondria Different-Phenotype (%) [4]: 32%; Population Mitotic Cells (%) [4]: 48%; Population Normal (%) [4]: 95%; Population Pyknosed Nuclei (%) [4]: 26%; Population Tubulin-Different-Phenotype (%) [4]: 81%; Population Apoptotic (%) [5]: 60%; Population Fragmented Nuclei (%) [5]: 21%; Population Healthy Nuclei (%) [5]: 65%; Population Hoechst High Intensity Objects (%) [5]: 2%; Population Membrane Permeable-Phenotype (%) [5]: 1%; Population Mitochondria Different-Phenotype (%) [5]: 5%; Population Mitotic Cells (%) [5]: 39%; Population Normal (%) [5]: 97%; Population Pyknosed Nuclei (%) [5]: 12%; Population Tubulin-Different-Phenotype (%) [5]: 47%; Total Cell Count [5]: 186; Population Apoptotic (%) [6]: 52%; Population Fragmented Nuclei (%) [6]: 39%; Population Healthy Nuclei (%) [6]: 46%; Population Membrane Permeable-Phenotype (%) [6]: 4%; Population Mitochondria Different-Phenotype (%) [6]: 9%; Population Mitotic Cells (%) [6]: 47%; Population Pyknosed Nuclei (%) [6]: 13%; Population Tubulin-Different-Phenotype (%) [6]: 76%; Total Cell Count [6]: 157; Population Apoptotic (%) [7]: 83%; Population Fragmented Nuclei (%) [7]: 13%; Population Healthy Nuclei (%) [7]: 67%; Population Hoechst High Intensity Objects (%) [7]: 4%; Population Membrane Permeable-Phenotype (%) [7]: 0%; Population Mitochondria Different-Phenotype (%) [7]: 41%; Population Mitotic Cells (%) [7]: 16%; Population Normal (%) [7]: 95%; Population Pyknosed Nuclei (%) [7]: 18%; Population Tubulin-Different-Phenotype (%) [7]: 92%; Total Cell Count [7]: 170; Population Apoptotic (%) [8]: 69%; Population Fragmented Nuclei (%) [8]: 27%; Population Healthy Nuclei (%) [8]: 50%; Population Hoechst High Intensity Objects (%) [8]: 8%; Population Membrane Permeable-Phenotype (%) [8]: 3%; Population Mitochondria Different-Phenotype (%) [8]: 38%; Population Mitotic Cells (%) [8]: 30%; Population Normal (%) [8]: 91%; Population Pyknosed Nuclei (%) [8]: 21%; Population Tubulin-Different-Phenotype (%) [8]: 96%; Total Cell Count [8]: 167; Population Apoptotic (%) [9]: 88%; Population Fragmented Nuclei (%) [9]: 27%; Population Healthy Nuclei (%) [9]: 62%; Population Hoechst High Intensity Objects (%) [9]: 3%; Population Membrane Permeable-Phenotype (%) [9]: 1%; Population Mitochondria Different-Phenotype (%) [9]: 3%; Population Mitotic Cells (%) [9]: 11%; Population Normal (%) [9]: 96%; Population Pyknosed Nuclei (%) [9]: 9%; Population Tubulin-Different-Phenotype (%) [9]: 45%; Total Cell Count [9]: 204; Population Apoptotic (%) [10]: 52%; Population Fragmented Nuclei (%) [10]: 44%; Population Healthy Nuclei (%) [10]: 44%; Population Hoechst High Intensity Objects (%) [10]: 5%; Population Membrane Permeable-Phenotype (%) [10]: 4%; Population Mitochondria Different-Phenotype (%) [10]: 12%; Population Mitotic Cells (%) [10]: 47%; Population Normal (%) [10]: 94%; Population Pyknosed Nuclei (%) [10]: 10%; Population Tubulin-Different-Phenotype (%) [10]: 64%; Total Cell Count [10]: 167; Population Apoptotic (%) [11]: 92%; Population Fragmented Nuclei (%) [11]: 15%; Population Healthy Nuclei (%) [11]: 67%; Population Hoechst High Intensity Objects (%) [11]: 12%; Population Membrane Permeable-Phenotype (%) [11]: 0%; Population Mitochondria Different-Phenotype (%) [11]: 44%; Population Mitotic Cells (%) [11]: 8%; Population Normal (%) [11]: 87%; Population Pyknosed Nuclei (%) [11]: 17%; Population Tubulin-Different-Phenotype (%) [11]: 91%; Total Cell Count [11]: 163; Population Apoptotic (%) [12]: 75%; Population Fragmented Nuclei (%) [12]: 30%; Population Healthy Nuclei (%) [12]: 53%; Population Hoechst High Intensity Objects (%) [12]: 6%; Population Membrane Permeable-Phenotype (%) [12]: 3%; Population Mitochondria Different-Phenotype (%) [12]: 41%; Population Mitotic Cells (%) [12]: 25%; Population Normal (%) [12]: 93%; Population Pyknosed Nuclei (%) [12]: 16%; Population Tubulin-Different-Phenotype (%) [12]: 92%; Total Cell Count [12]: 159

— ChEMBL document CHEMBL5058577, “EUbOPEN Chemogenomics Library 2 (Multiplex)” (2022)
